Experimental findings from ChEMBL document CHEMBL3112586, “Synthesis of neolignans as microtubule stabilisers” (Bioorg Med Chem, 2014) are described below.

The subject of data set [1] is Mus musculus. Put plainly: Toxicity in Swiss albino mouse assessed as change in albumin level at 300 mg/kg, po (reference value: 3.35 +/- 0.51 g/dL). The data set is classed as organism-based. Details: dose 300 mg/kg, route oral. As to conditions: in vivo.
The test system of data set [2] is MCF7. Put plainly: Cell cycle arrest in human MCF7 cells assessed as accumulation at G2 phase at 5 to 30 uM after 24 hrs by propidium iodide staining-based FACS analysis. The format is functional. The procedure, abridged: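 MCF-7 in DMEM, 10% FBS, 37 °C, 5% CO2; treated 24 h, harvested, washed cold PBS, resuspended 2 × 10⁶ cells/ml, fixed absolute ethanol, RNase A treated, propidium iodide (50 µg/mL) 30 min room temperature; DNA content by flow cytometry; phase distribution versus untreated control.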

Data set [3] concerns Mus musculus. Put plainly: Toxicity in Swiss albino mouse assessed as change in creatinine level at 5 mg/kg, po (reference value: 0.63 +/- 0.18 mg/dL). The format is organism-based. Set-up: dose 5 mg/kg, route oral. Conditions: in vivo.
Data set [4] relates to Mus musculus. Put plainly: Toxicity in Swiss albino mouse assessed as change in albumin level at 5 mg/kg, po (reference value: 3.35 +/- 0.51 g/dL). Set-up: dose 5 mg/kg, route oral. The data set is classed as organism-based. As to conditions: in vivo.
Data set [5] has as its system Mus musculus. Put plainly: Toxicity in Swiss albino mouse assessed as change in SGPT level at 5 mg/kg, po (reference value: 12.28 +/- 3.73 U/L). The data set is classed as organism-based. Set-up: dose 5 mg/kg, route oral. As to conditions: in vivo.
In data set [6] the test system is Mus musculus. Put plainly: Toxicity in Swiss albino mouse assessed as change in SGPT level at 50 mg/kg, po (reference value: 12.28 +/- 3.73 U/L). The format is organism-based. Conditions: in vivo. Set-up: dose 50 mg/kg, route oral.
The subject of data set [7] is Mus musculus. Put plainly: Toxicity in Swiss albino mouse assessed as change in cholesterol level at 300 mg/kg, po (reference value: 81.64 +/- 4.26 mg/dL). Set-up: dose 300 mg/kg, route oral. As to conditions: in vivo. The data set is classed as organism-based.
In the next data set the test system is MDA-MB-231. Put plainly: Cell cycle arrest in human MDA-MB-231 cells at 5 to 30 uM after 24 hrs by propidium iodide staining-based FACS analysis. The format is functional. An outline of the steps:
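MDA-MB-231 grown in DMEM with 10% FBS at 37 °C, 5% CO2; 24 h treatment, then cold-PBS wash, 2 × 10⁶ cells/ml, absolute-ethanol fixation, RNase A, propidium iodide 50 µg/mL for 30 min at room temperature; flow cytometric DNA content, sub-diploid fraction scored.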
Background: Flow cytometry measures light scatter and fluorescence of single cells or particles in a stream.

Data set [8] addresses T1, Tubulin (Homo sapiens) (UniProt P68371+Q9H4B7+P0DPH7+P68366+Q13509+Q71U36+P04350+Q3ZCM7+P07437+P68363+Q9BQE3+Q6PEY2+Q13885+Q9BVA1+Q9BUF5). Put plainly: Induction of tubulin polymerization (unknown origin) at 10 to 40 uM measured every min for 1 hr. The data set is classed as protein-complex assay. An outline of the steps:
(§1)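 Tubulin 3 mg/mL in 80 mM PIPES pH 6.9, 2 mM MgCl2, 0.5 mM EGTA, 1 mM GTP, 15% glycerol at 37 °C with test compounds at varied concentrations; turbidity at 340 nm read every min for 1 h; podophyllotoxin inhibitor and paclitaxel stabiliser references, DMSO negative control.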

The subject of data set [9] is Mus musculus. Put plainly: Toxicity in Swiss albino mouse assessed as change in total haemoglobin level at 1000 mg/kg, po (reference value: 11.39 +/- 0.84 g/dL). The data set is classed as organism-based. Conditions: in vivo. Set-up: dose 1000 mg/kg, route oral.
The subject of data set [10] is Mus musculus. Put plainly: Toxicity in Swiss albino mouse assessed as morbidity at 5 to 1000 mg/kg, po. The data set is classed as organism-based. Details: dose 5-1000 mg/kg, route oral. Conditions: in vivo. The procedure, abridged: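 Swiss albino mice (3 male, 3 female per group, 20-25 g) were given one oral dose of 5, 50, 300 or 1000 mg/kg in DMSO/0.7% carboxymethyl cellulose, or vehicle. Mortality and signs of ill health were checked hourly on the dosing day, then daily for 7 days. Checks covered skin, mucous membranes, eyes, secretions, lachrymation, pilo-erection, respiration, gait, posture and response to handling.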

Data set [11] deals with T1, Tubulin (Homo sapiens). Put plainly: Induction of tubulin polymerization (unknown origin) at 10 to 40 uM measured every min for 1 hr in presence of PDT. The data set is classed as protein-complex assay. An outline of the steps:
as §1

In data set [12] the test system is MCF7. Put plainly: Cytotoxicity against human MCF7 cells after 72 hrs by MTT assay. As to conditions: MCF7, 72 h. The data set is classed as functional, cell-based. The procedure, abridged: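 Cells in DMEM, 10% FBS, 37 °C, 5% CO2, plated and incubated 24 h; compounds diluted in phenol-red-free DMEM with 0.5% FBS, vehicle control; after exposure, MTT (5 mg/mL stock) added 3 h, formazan dissolved in DMSO, absorbance 570 nm; IC50 derived; podophyllotoxin and tamoxifen positive controls.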
(In general: Tetrazolium assays rely on reduction of a dye to a coloured formazan, in cell work by metabolically active cells.)

Data set [13] relates to Mus musculus. Put plainly: Toxicity in Swiss albino mouse assessed as mortality up to 1000 mg/kg, po. The data set is classed as organism-based. Set-up: dose 1000 mg/kg, route oral. Conditions: in vivo. The procedure, abridged: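 Acute oral toxicity per OECD guideline 423. Mice of 20–25 g, 3 male and 3 female per group (n = 6), acclimatised 7 days. Single oral dose of 5, 50, 300 or 1000 mg/kg in DMSO suspended in 0.7% carboxymethyl cellulose; controls got vehicle only. Mortality and clinical signs checked hourly on the dosing day, then daily. On day 7: body weight, haematology, serum biochemistry, necropsy and organ weights.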

For data set [14], the system named is Mus musculus. Put plainly: Toxicity in Swiss albino mouse assessed as change in triglyceride level at 300 mg/kg, po (reference value: 121.45 +/- 24.02 mg/dL). The format is organism-based. Details: dose 300 mg/kg, route oral. As to conditions: in vivo.
Data set [15] relates to Mus musculus. Put plainly: Toxicity in Swiss albino mouse assessed as change in SGOT level at 300 mg/kg, po (reference value: 25.27 +/- 1.32 U/L). Conditions: in vivo. The data set is classed as organism-based. Details: dose 300 mg/kg, route oral.
Data set [16] relates to Mus musculus. Put plainly: Toxicity in Swiss albino mouse assessed as relative heart weight at 5 to 1000 mg/kg, po relative to control. The data set is classed as organism-based. Set-up: dose 5-1000 mg/kg, route oral. Conditions: in vivo. An outline of the steps: (§2)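 One oral dose (5–1000 mg/kg; DMSO then 0.7% carboxymethyl cellulose vehicle; controls vehicle-only) was given to groups of 6 mice (3 male, 3 female). On day 7 the animals were sacrificed and necropsied for gross pathology. Absolute and relative weights of vital organs were recorded and compared with control.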

For data set [17], the system named is Mus musculus. Put plainly: Toxicity in Swiss albino mouse assessed as relative spleen weight at 5 to 1000 mg/kg, po relative to control. The data set is classed as organism-based. Conditions: in vivo. Set-up: dose 5-1000 mg/kg, route oral. An outline of the steps: as §2
In data set [18] the test system is Mus musculus. Put plainly: Toxicity in Swiss albino mouse assessed as relative kidney weight at 5 to 1000 mg/kg, po relative to control. As to conditions: in vivo. The format is organism-based. Details: dose 5-1000 mg/kg, route oral. An outline of the steps: as §2
Data set [19] has as its system Mus musculus. Put plainly: Toxicity in Swiss albino mouse assessed as change in basophil count at 5 to 1000 mg/kg, po relative to control. The data set is classed as organism-based. Details: dose 5-1000 mg/kg, route oral. As to conditions: in vivo.

Calls of active or inactive are those of the source. No cut-off for these calls is given here.

On to `CCOC(=O)/C=C/c1ccc(O)c(/C(=C/c2ccc(O)cc2)C(=O)OCC)c1`, for which the Activity was found to be 2.59 g/dL in the data set with Mus musculus [1]; 1.05 mg/dL with Mus musculus [3]; 3.17 g/dL in the data set on Mus musculus [4]; 13.15 U/L in the data set with Mus musculus [5]; 12.52 U/L in the data set with Mus musculus [6]; 77.65 mg/dL with Mus musculus [7]. Moreover, the Activity in the data set on Mus musculus [9] is 13.32 g/dL; in the data set with Mus musculus [10] it was “Non-toxic”; in the data set with Mus musculus [13], “Non-toxic”; in the data set with Mus musculus [14], 134.38 mg/dL; in the data set with Mus musculus [15], 37.95 U/L; in the data set with Mus musculus [16] it was “Non-toxic”. The Activity result in the data set with Mus musculus [17], in the data set with Mus musculus [18] and in the data set with Mus musculus [19] was “Non-toxic” each time. In addition, the result in the data set with MCF7 [2] and at Tubulin (Homo sapiens) [8] was Active. Besides, the result in the data set with MDA-MB-231 and on Tubulin (Homo sapiens) [11] was inactive. The compound also gave an IC50 in the data set with MCF7 [12] of 3.27 µM.

For orientation: IC50 means the point on the concentration scale where inhibition reaches its midpoint. A lower IC50 goes with higher potency.
